Measured values published in ChEMBL document CHEMBL1124012, “Synthesis of sulfur-containing analogues of bestatin. Inhibition of aminopeptidases by alpha-thiolbestatin analogues” (J Med Chem, 1988).
pKi: −log10 of the molar value.

How the values were obtained:
Cytosol aminopeptidase = Cytosol aminopeptidase (Homo sapiens, UniProt P28838); assay: Inhibitory activity against Leucine aminopeptidase; parameters: species or system Streptomyces olivoreticuli
Outline: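 Cytosolic leucine aminopeptidase, converted to Zn/Mg form by 4 h at 37 °C in 10 mM HEPES pH 8.0 with 5 mM MgSO4 and 1 M KCl. Assayed at 25 °C in 0.1 M Tris pH 8.5 with 5 mM MgCl2, enzyme 5 nM (1 nM for very tight binders).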

Aminopeptidase N = target: T1, Aminopeptidase N (Sus scrofa, UniProt P15145); assay: Inhibitory activity against Aminopeptidase M
T1 sequence (P15145 whole entry): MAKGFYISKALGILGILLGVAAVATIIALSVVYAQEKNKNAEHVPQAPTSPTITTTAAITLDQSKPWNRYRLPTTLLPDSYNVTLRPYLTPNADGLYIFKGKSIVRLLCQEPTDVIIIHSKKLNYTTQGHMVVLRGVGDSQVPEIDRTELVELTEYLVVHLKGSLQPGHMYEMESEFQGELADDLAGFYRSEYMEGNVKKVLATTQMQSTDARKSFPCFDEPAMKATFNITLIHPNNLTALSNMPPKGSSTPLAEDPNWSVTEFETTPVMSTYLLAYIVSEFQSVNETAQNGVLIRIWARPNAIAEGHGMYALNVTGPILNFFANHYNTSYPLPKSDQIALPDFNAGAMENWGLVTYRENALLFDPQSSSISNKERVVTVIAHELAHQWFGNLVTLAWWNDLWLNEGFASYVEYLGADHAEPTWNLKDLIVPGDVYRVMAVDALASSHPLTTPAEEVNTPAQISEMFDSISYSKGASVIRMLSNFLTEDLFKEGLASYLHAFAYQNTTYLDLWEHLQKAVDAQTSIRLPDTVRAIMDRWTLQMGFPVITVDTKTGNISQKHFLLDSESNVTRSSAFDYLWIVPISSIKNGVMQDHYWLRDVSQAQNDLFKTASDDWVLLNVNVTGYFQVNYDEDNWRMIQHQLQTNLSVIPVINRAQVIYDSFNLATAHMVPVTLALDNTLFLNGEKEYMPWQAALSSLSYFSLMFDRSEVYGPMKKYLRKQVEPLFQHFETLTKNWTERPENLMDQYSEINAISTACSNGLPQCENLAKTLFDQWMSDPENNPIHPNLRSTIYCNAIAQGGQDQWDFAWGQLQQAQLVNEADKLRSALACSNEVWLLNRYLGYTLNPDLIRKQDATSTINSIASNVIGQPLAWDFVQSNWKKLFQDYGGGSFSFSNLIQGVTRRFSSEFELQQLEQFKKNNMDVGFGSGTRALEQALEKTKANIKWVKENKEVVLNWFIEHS

Aminopeptidase B = target: T2, Aminopeptidase B (Rattus norvegicus, UniProt O09175); assay: Inhibitory activity against aminopeptidase B
T2 sequence (O09175 whole entry): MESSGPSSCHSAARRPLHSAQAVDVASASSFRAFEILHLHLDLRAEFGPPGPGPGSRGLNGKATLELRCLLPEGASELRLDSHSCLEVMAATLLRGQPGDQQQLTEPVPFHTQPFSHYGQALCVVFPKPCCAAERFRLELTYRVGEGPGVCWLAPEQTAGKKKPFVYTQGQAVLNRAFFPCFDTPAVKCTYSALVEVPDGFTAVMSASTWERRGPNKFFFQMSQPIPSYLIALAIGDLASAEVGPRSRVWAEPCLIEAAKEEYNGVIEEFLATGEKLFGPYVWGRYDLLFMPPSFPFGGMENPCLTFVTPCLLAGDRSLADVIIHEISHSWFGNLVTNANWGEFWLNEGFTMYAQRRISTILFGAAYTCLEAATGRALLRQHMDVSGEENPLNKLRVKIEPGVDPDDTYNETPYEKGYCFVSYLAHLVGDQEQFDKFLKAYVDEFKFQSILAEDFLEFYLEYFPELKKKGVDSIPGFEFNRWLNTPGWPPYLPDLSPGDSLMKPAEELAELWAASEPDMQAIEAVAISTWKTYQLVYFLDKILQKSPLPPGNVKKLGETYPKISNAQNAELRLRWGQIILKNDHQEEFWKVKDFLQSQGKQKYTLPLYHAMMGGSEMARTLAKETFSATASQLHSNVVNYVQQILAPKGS
Outline: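 Aminopeptidase B at an estimated 4.6 nM, diluted 10-fold for tight binders, in 0.1 M PIPES pH 7.0 with 0.2 M NaCl and 1 mM DTT, 25 °C. Substrate was L-arginine p-nitroanilide, used near Km, with hydrolysis read at 405 nm. Where slow binding appeared, enzyme and inhibitor were preincubated 10–20 min before substrate was added.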

Cytosol aminopeptidase, sequence (P28838 whole entry): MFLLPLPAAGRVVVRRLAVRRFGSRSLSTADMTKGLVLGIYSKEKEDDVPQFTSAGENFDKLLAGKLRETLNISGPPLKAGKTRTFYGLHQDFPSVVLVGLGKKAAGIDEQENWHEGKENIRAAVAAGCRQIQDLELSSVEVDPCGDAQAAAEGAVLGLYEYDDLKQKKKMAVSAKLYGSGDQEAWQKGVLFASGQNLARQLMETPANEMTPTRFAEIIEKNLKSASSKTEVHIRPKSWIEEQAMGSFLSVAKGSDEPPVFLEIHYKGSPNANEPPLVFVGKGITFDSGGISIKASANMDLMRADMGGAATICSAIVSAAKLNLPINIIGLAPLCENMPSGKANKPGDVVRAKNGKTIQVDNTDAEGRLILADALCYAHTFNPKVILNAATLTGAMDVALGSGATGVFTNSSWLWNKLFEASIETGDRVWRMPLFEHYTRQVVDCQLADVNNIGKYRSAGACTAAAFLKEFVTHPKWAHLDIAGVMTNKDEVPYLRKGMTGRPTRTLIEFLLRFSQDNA

`CC(C)C[C@H](NC(=O)[C@@H](S)[C@H](N)Cc1ccccc1)C(=O)O` [listing 1 of 2 here] gave a pKi (Cytosol aminopeptidase) of 6.00, a pKi (Aminopeptidase N) of 5.04 and a pKi (Aminopeptidase B) of 8.19.
`CC(C)C[C@H](NC(=O)[C@@H](S)[C@H](N)Cc1ccccc1)C(=O)O` [listing 2 of 2 here] gave a pKi (Cytosol aminopeptidase) of 6.26, a pKi (Aminopeptidase N) of 5.36 and a pKi (Aminopeptidase B) of 8.34.
With `CC(C)CCNC(=O)[C@@H](O)[C@H](N)Cc1ccccc1` the pKi (Cytosol aminopeptidase) was 6.29, the pKi (Aminopeptidase N) was 4.70 and the pKi (Aminopeptidase B) was 4.41.
`CC(C)CC/N=C(\S)[C@@H](O)[C@H](N)Cc1ccccc1` gave a pKi (Cytosol aminopeptidase) of 5.36, a pKi (Aminopeptidase N) of 3.15 and a pKi (Aminopeptidase B) of less than 3.00.
`COC(=O)C(S)[C@H](N)Cc1ccccc1` (some centres undefined) gave a pKi (Cytosol aminopeptidase) of 3.52, a pKi (Aminopeptidase N) of 3.51 and a pKi (Aminopeptidase B) of 3.80.
`NCCCC[C@@H](N)CS` gave a pKi (Cytosol aminopeptidase) of less than 3.00, a pKi (Aminopeptidase N) of 6.96 and a pKi (Aminopeptidase B) of 9.04.
Work on `CC(C)C[C@H](N)C(C)O` (some centres undefined) yielded a pKi (Cytosol aminopeptidase) of 3.29, a pKi (Aminopeptidase N) of 3.45 and a pKi (Aminopeptidase B) of less than 3.70.
`COC(=O)C(O)[C@H](N)Cc1ccccc1` (some centres undefined) showed a pKi (Cytosol aminopeptidase) of 4.48, a pKi (Aminopeptidase N) of 3.00 and a pKi (Aminopeptidase B) of less than 3.00.
Work on `CC(C)C[C@H](/N=C(\S)[C@@H](O)[C@H](N)Cc1ccccc1)C(=O)O` yielded a pKi (Cytosol aminopeptidase) of 6.48, a pKi (Aminopeptidase N) of 4.39 and a pKi (Aminopeptidase B) of 5.62.
Compound `NCCCC[C@@H](N)CO` has a pKi (Aminopeptidase B) of 4.00.
With `CC(C)CCNC(=O)[C@H](S)[C@@H](N)Cc1ccccc1` the pKi (Cytosol aminopeptidase) was 4.59, the pKi (Aminopeptidase N) was 4.49 and the pKi (Aminopeptidase B) was 4.45.
For `CC(C)CCNC(=O)[C@@H](S)[C@H](N)Cc1ccccc1`, the pKi (Cytosol aminopeptidase) was 4.78, the pKi (Aminopeptidase N) was 5.31 and the pKi (Aminopeptidase B) was 5.40.
Work on `CC(C)C[C@@H](N)CS` yielded a pKi (Cytosol aminopeptidase) of 3.35, a pKi (Aminopeptidase N) of 7.70 and a pKi (Aminopeptidase B) of 6.89.
In the case of `CC(C)C[C@H](N)C(C)S` (some centres undefined), the pKi (Cytosol aminopeptidase) was less than 3.30, the pKi (Aminopeptidase N) was 5.22 and the pKi (Aminopeptidase B) was 5.15.
For `CC(C)C[C@@H](N)CO`, the pKi (Cytosol aminopeptidase) was less than 3.00, the pKi (Aminopeptidase N) was less than 3.00 and the pKi (Aminopeptidase B) was less than 3.00.
`CC(C)C[C@H](NC(=O)[C@@H](O)[C@H](N)Cc1ccccc1)C(=O)O` [UBENIMEX] showed a pKi (Aminopeptidase B) of 7.22.
